Values after ≈ are worked out from the molar mass of the structure shown. Active and inactive are the calls of the source. No cut-off for these calls is given here.
Key:
[1] = test system: Staphylococcus aureus; test: Bactericidal activity against Staphylococcus aureus ATCC25923 incubated for 24 hrs by broth microdilution method; type: functional
Outline: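 MBC from the broth microdilution plates (MHB, 2-fold dilutions). After 24 h, 5 µL aliquots from clear wells were plated on LB agar and incubated aerobically 24 h at 37 °C, then colonies counted. MBC = lowest concentration with no colonies.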

[2] = Metabolic stability in rat liver microsomes assessed as compound remaining preincubated for 5 mins followed by NADPH addition measured after 30 mins by LC/MS analysis; type: ADME, Microsome; settings: time 35 min, read-out: Stability
Outline: (§1)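 Liver microsomes (final protein 0.75 mg/mL) with compound in 100 mM phosphate buffer pH 7.4, preincubated 5 min at 37 °C. Reaction started with NADPH regeneration system, stopped at 5, 15, 30 and 45 min with acetonitrile containing internal standard. Percent remaining measured by LC/MS, with ketanserin as reference; variation given as RSD of area ratio.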

[3] = test system: Staphylococcus aureus; test: Antibacterial activity against Staphylococcus aureus ATCC25923 infected in ICR mouse assessed as reduction in bacterial burden in plasma at 25 mg/kg, ip by colony forming unit assay; type: functional, organism-based
[4] = Tmax in ICR mouse at 1 mg/kg, iv measured for 0.08 to 24 hrs by LC-MS/MS analysis; type: ADME, organism-based; settings: in vivo, time 0.08-24 hrs
Outline: (§2)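 Male ICR mice, single intravenous dose formulated in 5% DMSO, 4% ethanol, 5% Cremophor EL, 86% water. Blood sampled at 5, 15, 30 min, 1, 2, 4, 8 and 24 h; plasma stored at -20 °C. Compound quantified by LC-MS/MS, with parameters from non-compartmental analysis.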

[5] = molecular target: T1, Cell division protein FtsZ (Staphylococcus aureus) (UniProt P0A031); test: Inhibition of recombinant Staphylococcus aureus FtsZ-mediated GTPase activity preincubated for 10 mins followed by GTP addition measured after 30 mins by absorbance based assay; settings: dose <= 35.0 µg/ml, time 40.0 min
T1 sequence (whole entry): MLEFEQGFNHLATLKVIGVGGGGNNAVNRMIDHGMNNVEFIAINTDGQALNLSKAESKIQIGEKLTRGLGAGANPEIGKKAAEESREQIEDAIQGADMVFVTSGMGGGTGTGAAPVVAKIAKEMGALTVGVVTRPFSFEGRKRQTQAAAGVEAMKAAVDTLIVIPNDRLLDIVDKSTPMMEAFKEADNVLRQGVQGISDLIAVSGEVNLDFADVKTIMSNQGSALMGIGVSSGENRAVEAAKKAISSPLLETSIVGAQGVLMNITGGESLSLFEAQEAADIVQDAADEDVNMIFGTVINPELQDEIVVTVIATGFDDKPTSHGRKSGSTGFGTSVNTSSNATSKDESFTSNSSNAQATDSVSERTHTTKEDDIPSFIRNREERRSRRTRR
Outline: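 S. aureus FtsZ (6 µM) preincubated 10 min at room temperature with a range of compound concentrations in 50 mM Hepes-KOH. KCl 300 mM, MgCl2 5 mM and GTP 1 mM then added, 30 min at 37 °C. Reaction quenched with Cytophos reagent for 10 min; released phosphate read at 620 nm.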

[6] = test system: Bacillus subtilis; test: Induction of morphological changes in Bacillus subtilis ATCC9372 assessed as increase in cell length at MIC incubated for 3 hrs by microscopic analysis (reference value: 10 um); type: functional
[7] = Metabolic stability in mouse liver microsomes assessed as compound remaining preincubated for 5 mins followed by NADPH addition measured after 30 mins by LC/MS analysis; type: ADME, Microsome; settings: time 35 min, read-out: Stability; outline: as §1
[8] = Metabolic stability in human liver microsomes assessed as compound remaining preincubated for 5 mins followed by NADPH addition measured after 5 mins by LC/MS analysis; type: ADME, Microsome; settings: time 10 min, read-out: Stability; outline: as §1
[9] = test system: Bacillus subtilis; test: Selectivity ratio of MBC for Bacillus subtilis ATCC9372 to MIC for Bacillus subtilis ATCC9372; type: functional
Outline: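 After 24 h of broth microdilution, 5 µL from clear wells plated on LB agar and incubated aerobically for 24 h at 37 °C. MBC is the lowest concentration with no colonies. Ratio is MBC over MIC, with ≤4 taken as bactericidal and >4 as bacteriostatic.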

[10] = AUC (0 to t) in ICR mouse at 1 mg/kg, iv measured for 0.08 to 24 hrs by LC-MS/MS analysis; type: ADME, organism-based; set-up: time 0.08-24 hrs, dose 1 mg/kg, route iv; settings: in vivo; outline: as §2
[11] = Metabolic stability in human liver microsomes assessed as compound remaining preincubated for 5 mins followed by NADPH addition measured after 15 mins by LC/MS analysis; type: ADME, Microsome; settings: time 20 min, read-out: Stability; outline: as §1
[12] = Cmax in ICR mouse at 1 mg/kg, iv measured for 0.08 to 24 hrs by LC-MS/MS analysis; type: ADME, organism-based; set-up: time upper 24 hrs, dose 1 mg/kg, time lower 0.08 hrs, route iv; settings: in vivo; outline: as §2
[13] = test system: Staphylococcus aureus; test: Antibacterial activity against methicillin-resistant Staphylococcus aureus shhsE1 assessed as bacterial growth inhibition incubated for 18 hrs by CLSI based broth microdilution method; type: functional
Outline: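 Broth microdilution to CLSI guidelines. Log-phase bacteria grown in Mueller Hinton broth, diluted, then exposed to 2-fold serial dilutions of compound (128 to 0.25 µg/mL or 2 to 0.004 µg/mL). Incubated aerobically 18 h at 37 °C. Growth read as OD600. MIC = lowest concentration giving ≥90% growth inhibition. Three independent assays.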

Cc1cc(Cl)ccc1-c1cccc(COc2ccc(F)c(C(N)=O)c2F)c1
MBC [1]: 0.25 µg/mL (≈ 0.645 µM)
remaining at 0.5 h [2]: 19.1%
Activity [3]: Active
Tmax [4]: 4.98 min
inhibition [5]: Active
Activity [6]: >60 um
remaining at 0.5 h [7]: 1.74%
remaining at 5 min [8]: 97.1%
Selectivity ratio [9]: 4
AUC(0-t) [10]: 178 ng·h/mL
remaining at 0.25 h [11]: 86.2%
Cmax [12]: 480 ng/mL
MIC [13]: 0.125 µg/mL (≈ 0.322 µM)

Reference: ChEMBL document CHEMBL5338714, “Design, synthesis and biological evaluation of biphenyl-benzamides as potent FtsZ inhibitors” (Eur J Med Chem, 2022)
